Assay results: ChEMBL document CHEMBL4732167, “Structure based design, synthesis, and biological evaluation of imidazole derivatives targeting dihydropteroate synthase enzyme” (Bioorg Med Chem Lett, 2021)
Values after ≈ are worked out from the molar mass of the structure shown.

Experiments:
[1] = tested on: Staphylococcus aureus; assay: Antibacterial activity against Staphylococcus aureus MTCC 96 assessed as bacterial growth inhibition; assay type: functional
[2] = tested on: Escherichia coli; assay: Antibacterial activity against Escherichia coli MTCC 443 assessed as bacterial growth inhibition; assay type: functional
[3] = tested on: Pseudomonas aeruginosa; assay: Antibacterial activity against Pseudomonas aeruginosa MTCC 1688 assessed as bacterial growth inhibition; assay type: functional
[4] = tested on: Aspergillus niger; assay: Antifungal activity against Aspergillus niger MTCC 282 assessed as fungal growth inhibition; assay type: functional
[5] = tested on: Candida albicans; assay: Antifungal activity against Candida albicans MTCC 227 assessed as fungal growth inhibition; assay type: functional
[6] = tested on: Streptococcus pyogenes; assay: Antibacterial activity against Streptococcus pyogenes MTCC 442 assessed as bacterial growth inhibition; assay type: functional
[7] = tested on: Aspergillus clavatus; assay: Antifungal activity against Aspergillus clavatus MTCC 1323 assessed as fungal growth inhibition; assay type: functional
[8] = tested on: Mycobacterium tuberculosis; assay: Antibacterial activity against Mycobacterium tuberculosis H37Rv assessed as bacterial growth inhibition; assay type: functional
[9] = tested on: Plasmodium falciparum; assay: Antimalarial activity against Plasmodium falciparum assessed as parasite growth inhibition; assay type: functional, organism-based
[10] = tested on: Bacteria; assay: Antibacterial activity against ESBL-producing bacteria assessed as bacterial growth inhibition; assay type: functional
Summary of the method: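 Values are minimum inhibitory concentrations (MIC) in µg/mL, determined at an outside microbiology laboratory.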

[11] = tested on: Enterococcus; assay: Antibacterial activity against vancomycin-resistant Enterococcus assessed as inhibition of bacterial growth; assay type: functional
Summary of the method: (§1)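 Growth inhibition of the drug-resistant strain was read out as the minimum inhibitory concentration (MIC), reported in µg/mL. The same protocol was also run on an ESBL strain.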

[12] = tested on: Staphylococcus aureus; assay: Antibacterial activity against methicillin-resistant Staphylococcus aureus assessed as inhibition of bacterial growth; assay type: functional; summary of the method: as §1
[13] = Antioxidant activity assessed as DPPH radical scavenging activity at 25 ug/ml (reference value: 22 to 40.2 %); assay type: functional; details: dose 25.0 µg/ml
Summary of the method: (§2)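 DPPH radical scavenging was measured at 0, 25, 50, 75 and 100 µg/ml of each compound. Ascorbic acid was the reference.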

[14] = Antioxidant activity assessed as DPPH radical scavenging activity at 50 ug/ml (reference value: 22 to 40.2 %); assay type: functional; details: dose 50.0 µg/ml; summary of the method: as §2
[15] = Antioxidant activity assessed as DPPH radical scavenging activity at 75 ug/ml (reference value: 22 to 40.2 %); assay type: functional; details: dose 75.0 µg/ml; summary of the method: as §2
[16] = Antioxidant activity assessed as DPPH radical scavenging activity at 100 ug/ml (reference value: 22 to 40.2 %); assay type: functional; details: dose 100.0 µg/ml; summary of the method: as §2
[17] = Antioxidant activity assessed as nitric oxide radical scavenging activity at 25 ug/ml (reference value: 25.8 to 41.6 %); assay type: functional; details: dose 25.0 µg/ml
Summary of the method: (§3)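 Nitric oxide radical scavenging was tested at 0, 25, 50, 75 and 100 µg/ml of compound.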

[18] = Antioxidant activity assessed as nitric oxide radical scavenging activity at 50 ug/ml (reference value: 25.8 to 41.6 %); assay type: functional; details: dose 50.0 µg/ml; summary of the method: as §3
[19] = Antioxidant activity assessed as nitric oxide radical scavenging activity at 75 ug/ml (reference value: 25.8 to 41.6 %); assay type: functional; details: dose 75.0 µg/ml; summary of the method: as §3
[20] = Antioxidant activity assessed as nitric oxide radical scavenging activity at 100 ug/ml (reference value: 25.8 to 41.6 %); assay type: functional; details: dose 100.0 µg/ml; summary of the method: as §3
[21] = Antioxidant activity assessed as hydrogen peroxide radical scavenging activity at 25 ug/ml (reference value: 23.6 to 43.1 %); assay type: functional; details: dose 25.0 µg/ml
Summary of the method: (§4)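 Hydrogen peroxide scavenging was measured across a compound series of 0, 25, 50, 75 and 100 µg/ml.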

[22] = Antioxidant activity assessed as hydrogen peroxide radical scavenging activity at 50 ug/ml (reference value: 23.6 to 43.1 %); assay type: functional; details: dose 50.0 µg/ml; summary of the method: as §4
[23] = Antioxidant activity assessed as hydrogen peroxide radical scavenging activity at 75 ug/ml (reference value: 23.6 to 43.1 %); assay type: functional; details: dose 75.0 µg/ml; summary of the method: as §4
[24] = Antioxidant activity assessed as hydrogen peroxide radical scavenging activity at 100 ug/ml (reference value: 23.6 to 43.1 %); assay type: functional; details: dose 100.0 µg/ml; summary of the method: as §4
[25] = Antioxidant activity assessed as DPPH radical scavenging activity at 100 dilution; assay type: functional

CC(=O)c1c(C)nc(SCC(=O)Nc2ccc(OCc3ccc(F)cc3)cc2)n1-c1ccc(F)cc1
MIC [1]: 62.5 µg/mL (≈ 123 µM)
MIC [2]: 125 µg/mL (≈ 246 µM)
MIC [3]: 100 µg/mL (≈ 197 µM)
MFC [4]: 1000 µg/mL (≈ 1970 µM)
MFC [5]: 500 µg/mL (≈ 985 µM)
MIC [6]: 125 µg/mL (≈ 246 µM)
MFC [7]: 500 µg/mL (≈ 985 µM)
MIC [8]: 100 µg/mL (≈ 197 µM)
IC50 [9]: 0.82 µg/mL (≈ 1.62 µM)
MIC [10]: 250 µg/mL (≈ 493 µM)
MIC [11]: 125 µg/mL (≈ 246 µM)
MIC [12]: 100 µg/mL (≈ 197 µM)
Activity [13]: 34.8%
Activity [14]: 56.4%
Activity [15]: 71.6%
Activity [16]: 89.4%
Activity [17]: 46.8%
Activity [18]: 60.4%
Activity [19]: 70.3%
Activity [20]: 89.6%
Activity [21]: 46.1%
Activity [22]: 53.4%
Activity [23]: 63.1%
Activity [24]: 71.2%
Activity [25]: 89.4%

O=C1O[C@H]([C@@H](O)CO)C(O)=C1O
Activity [13]: 75.1%
Activity [14]: 80.6%
Activity [15]: 89%
Activity [16]: 91.7%
Activity [17]: 75.1%
Activity [18]: 80.6%
Activity [19]: 89%
Activity [20]: 91.7%
Activity [21]: 75.1%
Activity [22]: 80.6%
Activity [23]: 89%
Activity [24]: 91.7%
Activity [25]: 91.7%

CC(=O)c1c(C)nc(SCC(=O)Nc2ccc(OC(=O)c3cccs3)cc2)n1-c1ccc(F)cc1
MIC [1]: 125 µg/mL (≈ 245 µM)
MIC [2]: 100 µg/mL (≈ 196 µM)
MIC [3]: 62.5 µg/mL (≈ 123 µM)
MFC [4]: 500 µg/mL (≈ 981 µM)
MFC [5]: 500 µg/mL (≈ 981 µM)
MIC [6]: 125 µg/mL (≈ 245 µM)
MFC [7]: 250 µg/mL (≈ 491 µM)
MIC [8]: 100 µg/mL (≈ 196 µM)
IC50 [9]: 1.14 µg/mL (≈ 2.24 µM)
MIC [10]: 125 µg/mL (≈ 245 µM)
MIC [11]: 125 µg/mL (≈ 245 µM)
MIC [12]: 250 µg/mL (≈ 491 µM)
Activity [13]: 44.3%
Activity [14]: 51.4%
Activity [15]: 65.4%
Activity [16]: 89.6%
Activity [17]: 50.6%
Activity [18]: 59.3%
Activity [19]: 79.5%
Activity [20]: 89.1%
Activity [21]: 48.6%
Activity [22]: 59.3%
Activity [23]: 67.6%
Activity [24]: 79.6%
Activity [25]: 89.6%

CC(=O)c1c(C)nc(SCC(=O)Nc2ccc(OCc3ccccc3)cc2)n1-c1ccccc1
MIC [1]: 25 µg/mL (≈ 53 µM)
MIC [2]: 125 µg/mL (≈ 265 µM)
MIC [3]: 50 µg/mL (≈ 106 µM)
MFC [4]: 1000 µg/mL (≈ 2120 µM)
MFC [5]: 500 µg/mL (≈ 1060 µM)
MIC [6]: 125 µg/mL (≈ 265 µM)
MFC [7]: 1000 µg/mL (≈ 2120 µM)
MIC [8]: 500 µg/mL (≈ 1060 µM)
IC50 [9]: 0.93 µg/mL (≈ 1.97 µM)
MIC [10]: 250 µg/mL (≈ 530 µM)
MIC [11]: 500 µg/mL (≈ 1060 µM)
MIC [12]: 100 µg/mL (≈ 212 µM)
Activity [13]: 36.4%
Activity [14]: 48.6%
Activity [15]: 60%
Activity [16]: 84.3%
Activity [17]: 48.3%
Activity [18]: 64.2%
Activity [19]: 80.3%
Activity [20]: 87.4%
Activity [21]: 43.8%
Activity [22]: 58%
Activity [23]: 69.4%
Activity [24]: 81.9%

CC(=O)c1c(C)nc(SCC(=O)Nc2ccc(OCc3ccc(Cl)cc3)cc2)n1-c1ccc(Cl)cc1
MIC [1]: 100 µg/mL (≈ 185 µM)
MIC [2]: 250 µg/mL (≈ 463 µM)
MIC [3]: 125 µg/mL (≈ 231 µM)
MFC [4]: > 1000 µg/mL
MFC [5]: 1000 µg/mL (≈ 1850 µM)
MIC [6]: 100 µg/mL (≈ 185 µM)
MFC [7]: > 1000 µg/mL
MIC [8]: 25 µg/mL (≈ 46.3 µM)
IC50 [9]: 0.56 µg/mL (≈ 1.04 µM)
MIC [10]: 500 µg/mL (≈ 925 µM)
MIC [11]: 500 µg/mL (≈ 925 µM)
MIC [12]: 125 µg/mL (≈ 231 µM)
Activity [13]: 41.2%
Activity [14]: 51.7%
Activity [15]: 58.6%
Activity [16]: 85.7%
Activity [17]: 47.3%
Activity [18]: 64.3%
Activity [19]: 80.6%
Activity [20]: 88.8%
Activity [21]: 47.8%
Activity [22]: 59.4%
Activity [23]: 75.2%
Activity [24]: 89.7%

COc1ccc(-n2c(SCC(=O)Nc3ccc(OC(=O)c4cccs4)cc3)nc(C)c2C(C)=O)cc1
MIC [1]: 25 µg/mL (≈ 47.9 µM)
MIC [2]: 12.5 µg/mL (≈ 24 µM)
MIC [3]: 12.5 µg/mL (≈ 24 µM)
MFC [4]: 500 µg/mL (≈ 959 µM)
MFC [5]: 1000 µg/mL (≈ 1920 µM)
MIC [6]: 50 µg/mL (≈ 95.9 µM)
MFC [7]: 500 µg/mL (≈ 959 µM)
MIC [8]: 25 µg/mL (≈ 47.9 µM)
IC50 [9]: 0.45 µg/mL (≈ 0.863 µM)
MIC [10]: 62.5 µg/mL (≈ 120 µM)
MIC [11]: 100 µg/mL (≈ 192 µM)
MIC [12]: 100 µg/mL (≈ 192 µM)
Activity [13]: 46.8%
Activity [14]: 56.1%
Activity [15]: 68.1%
Activity [16]: 81.6%
Activity [17]: 42.3%
Activity [18]: 69.1%
Activity [19]: 76.8%
Activity [20]: 81.7%
Activity [21]: 39.4%
Activity [22]: 61%
Activity [23]: 76.4%
Activity [24]: 82.3%

CC(=O)c1c(C)nc(SCC(=O)Nc2ccc(OC(=O)c3ccco3)cc2)n1-c1ccc(F)cc1
MIC [1]: 500 µg/mL (≈ 1010 µM)
MIC [2]: 100 µg/mL (≈ 203 µM)
MIC [3]: 250 µg/mL (≈ 507 µM)
MFC [4]: 500 µg/mL (≈ 1010 µM)
MFC [5]: 500 µg/mL (≈ 1010 µM)
MIC [6]: 250 µg/mL (≈ 507 µM)
MFC [7]: 500 µg/mL (≈ 1010 µM)
MIC [8]: 250 µg/mL (≈ 507 µM)
IC50 [9]: 0.36 µg/mL (≈ 0.729 µM)
MIC [10]: 125 µg/mL (≈ 253 µM)
MIC [11]: 500 µg/mL (≈ 1010 µM)
MIC [12]: 1000 µg/mL (≈ 2030 µM)
Activity [13]: 34.6%
Activity [14]: 48.2%
Activity [15]: 66.7%
Activity [16]: 82.1%
Activity [17]: 45.2%
Activity [18]: 67.4%
Activity [19]: 79.6%
Activity [20]: 81.7%
Activity [21]: 55.9%
Activity [22]: 64.8%
Activity [23]: 76.5%
Activity [24]: 85.1%

CC(=O)c1c(C)nc(SCC(=O)Nc2ccc(OC(=O)c3ccc(Cl)cc3)cc2)n1-c1ccc(Br)cc1
MIC [1]: 250 µg/mL (≈ 417 µM)
MIC [2]: 125 µg/mL (≈ 209 µM)
MIC [3]: 100 µg/mL (≈ 167 µM)
MFC [4]: 500 µg/mL (≈ 835 µM)
MFC [5]: 1000 µg/mL (≈ 1670 µM)
MIC [6]: 100 µg/mL (≈ 167 µM)
MFC [7]: 500 µg/mL (≈ 835 µM)
MIC [8]: 12.5 µg/mL (≈ 20.9 µM)
IC50 [9]: 1.04 µg/mL (≈ 1.74 µM)
MIC [10]: 250 µg/mL (≈ 417 µM)
MIC [11]: 500 µg/mL (≈ 835 µM)
MIC [12]: 500 µg/mL (≈ 835 µM)
Activity [13]: 45.2%
Activity [14]: 52.1%
Activity [15]: 65.2%
Activity [16]: 83.1%
Activity [17]: 38%
Activity [18]: 62.4%
Activity [19]: 82.3%
Activity [20]: 90.8%
Activity [21]: 38.7%
Activity [22]: 54.2%
Activity [23]: 68.9%
Activity [24]: 86.1%
